The target of assay [1] is T1, Kelch-like ECH-associated protein 1 (Homo sapiens, UniProt Q14145). The assay is described as follows: Binding affinity to recombinant human KEAP1 Kelch domain (321 to 609 residues) expressed in Escherichia coli BL21 (DE3) assessed as thermal stabilization by sypro orange dye based thermal shift assay.
The target in assay [2] is T1, Kelch-like ECH-associated protein 1. Put plainly: Binding affinity to recombinant human KEAP1 Kelch domain (321 to 609 residues) expressed in Escherichia coli BL21 (DE3) by surface plasmon resonance analysis.
Assay [3] deals with Kelch-like ECH-associated protein 1 (Mus musculus) (UniProt Q9Z2X8). Put plainly: Binding affinity to Keap1 in mouse Hepa1c1c7 cells assessed as reduction in Keap1 interaction by measuring induction of NQO1 activity measured after 24 hrs. The assay is classed as cell-based.
Chain of Kelch-like ECH-associated protein 1 (Mus musculus) (Q9Z2X8 whole entry, the tested form may be a part): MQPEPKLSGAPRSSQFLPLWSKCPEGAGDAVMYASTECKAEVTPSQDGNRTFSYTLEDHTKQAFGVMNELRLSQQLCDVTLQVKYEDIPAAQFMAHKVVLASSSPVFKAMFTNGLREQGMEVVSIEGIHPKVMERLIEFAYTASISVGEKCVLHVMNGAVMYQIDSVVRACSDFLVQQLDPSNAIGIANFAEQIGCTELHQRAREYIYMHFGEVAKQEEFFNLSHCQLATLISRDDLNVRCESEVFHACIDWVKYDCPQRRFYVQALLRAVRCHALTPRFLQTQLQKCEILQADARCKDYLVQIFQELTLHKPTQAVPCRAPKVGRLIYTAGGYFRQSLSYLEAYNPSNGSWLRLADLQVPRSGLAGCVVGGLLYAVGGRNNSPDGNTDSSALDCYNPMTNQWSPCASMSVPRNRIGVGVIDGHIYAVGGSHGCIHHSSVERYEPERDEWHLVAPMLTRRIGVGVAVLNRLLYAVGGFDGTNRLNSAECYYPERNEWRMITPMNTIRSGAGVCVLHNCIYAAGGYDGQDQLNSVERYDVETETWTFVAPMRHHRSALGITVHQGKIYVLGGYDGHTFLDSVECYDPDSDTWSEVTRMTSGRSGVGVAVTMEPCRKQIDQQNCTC
For assay [4], the target named is T1, Kelch-like ECH-associated protein 1. The assay is described as follows: Inhibition of […]-LDEETGEFL-NH2 binding to recombinant human KEAP1 Kelch domain (321 to 609 residues) expressed in Escherichia coli BL21 (DE3) measured after 10 to 15 mins by fluorescence polarization assay. (Polarisation of emitted light reports the rotation of a fluorescent probe.)
Assay [5] has the same target. Put plainly: Binding affinity to recombinant human KEAP1 Kelch domain (321 to 609 residues) expressed in Escherichia coli BL21 (DE3) assessed as association rate constant up to 1 uM by surface plasmon resonance analysis. An outline of the steps:
(§1)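 Keap1 Kelch domain immobilized covalently on a biosensor chip. Compounds injected as two-fold serial dilutions (7–8 concentrations), with blank-injection and reference-surface subtraction. Kd from steady-state affinity: equilibrium response at end of injection plotted against concentration and fitted to a 1:1 Langmuir isotherm. For very slowly dissociating binders, single-concentration or OneStep gradient injections were fitted globally to a 1:1 kinetic model to give ka, kd and Kd.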

Assay [6] shares this target. The assay is described as follows: Binding affinity to recombinant human KEAP1 Kelch domain (321 to 609 residues) expressed in Escherichia coli BL21 (DE3) assessed as dissociation rate constant up to 1 uM by surface plasmon resonance analysis. In outline: as §1
On the technique in general: In SPR one partner is held on a chip, and binding of the other changes the refractive index at the surface.

The nature of assay [7]: Redox cycling activity of the compound assessed as H2O2 production measured after 15 mins in presence of TCEP by phenol red reagent based horseradish peroxidase coupled assay.
The target of assay [8] is T1, Kelch-like ECH-associated protein 1. The assay is described as follows: Inhibition of TAMRA-labeled AFFAQLQLDEETGEFL binding to recombinant human KEAP1 Kelch domain (321 to 609 residues) measured after 1 hr by fluorescence polarization assay.
Assay [9] has the same target.
The target in assay [10] is Kelch-like ECH-associated protein 1 (Mus musculus) (UniProt Q9Z2X8). The assay is described as follows: Binding affinity to Keap1 in mouse Hepa1c1c7 cells assessed as reduction in Keap1 interaction by measuring induction of NQO1 activity at 1 to 10 uM measured after 24 hrs. Type of assay: cell-based.
Assay [11] has as its target T1, Kelch-like ECH-associated protein 1. The assay is described as follows: Binding affinity to KEAP1 (unknown origin) by surface plasmon resonance analysis. In outline: as §1

Active and inactive are the calls of the source. No cut-off for these calls is given here.

A word on the EC50: it is the concentration needed to bring the measured effect to its halfway point. In general, Kd refers to the equilibrium constant for the complex coming apart. As usually defined, the Ki is a measure of affinity in units of concentration, obtained from inhibition or displacement. One may read the koff as the first-order rate constant of dissociation. As usually defined, the IC50 is the concentration that gives 50% inhibition. The term ΔTm denotes the shift of the melting midpoint relative to a reference.

T1 sequence (Q14145 whole entry, the tested form may be a part): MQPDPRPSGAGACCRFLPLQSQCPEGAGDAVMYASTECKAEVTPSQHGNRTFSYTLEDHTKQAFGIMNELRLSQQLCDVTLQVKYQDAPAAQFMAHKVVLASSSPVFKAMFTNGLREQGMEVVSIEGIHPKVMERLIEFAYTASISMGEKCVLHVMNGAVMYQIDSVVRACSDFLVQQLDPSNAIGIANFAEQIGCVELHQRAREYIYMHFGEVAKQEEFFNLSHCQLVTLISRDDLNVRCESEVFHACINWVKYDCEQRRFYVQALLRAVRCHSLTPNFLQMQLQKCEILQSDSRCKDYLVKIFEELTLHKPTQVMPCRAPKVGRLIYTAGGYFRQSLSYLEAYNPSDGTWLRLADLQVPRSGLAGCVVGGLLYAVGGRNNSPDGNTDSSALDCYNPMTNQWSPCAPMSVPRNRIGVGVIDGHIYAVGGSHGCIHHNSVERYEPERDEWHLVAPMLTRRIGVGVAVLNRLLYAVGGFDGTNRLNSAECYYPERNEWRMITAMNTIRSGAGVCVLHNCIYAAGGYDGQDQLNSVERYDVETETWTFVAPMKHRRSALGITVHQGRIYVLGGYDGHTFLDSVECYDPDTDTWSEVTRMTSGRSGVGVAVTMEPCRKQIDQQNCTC

For `CCCCC1CCCN1C(=O)[C@@H]1CCC[C@H](c2cccc(-n3ncc(C(=O)O)c3C3CC3)c2)C1` (relative stereo), the EC50 in assay [1] was 10 µM. Also, the Kd in assay [2] is 0.019 µM. For the same compound, the Activity result in assay [3] is “Dose-dependent effect”. Further, the inhibitory constant (Ki) in assay [4] came to 0.013 µM. Moreover, in [5], the Ka is 1.16 ×10⁵ /M/s. Further, the koff in [6] stood at 0.00226 s⁻¹. For the same compound, the result in assay [7] was inactive. Further, the IC50 in [8] worked out at 0.063 µM. In addition, the ΔTm in [9] worked out at 19 °C.

For the compound `O=C(O)COc1cccc(CNC(=O)Nc2nnc(-c3ccco3)o2)c1`, the EC50 in [1] is not above 800 µM. In addition, the figures for the Kd in [2] and in assay [11] were not above 582 µM and 100 to 1000 µM, respectively. For the same compound, the outcome in [10] and in assay [7] was inactive. Moreover, the Ki in assay [4] is not above 800 µM.

The values are drawn from ChEMBL document CHEMBL4373719, “A Comparative Assessment Study of Known Small-Molecule Keap1-Nrf2 Protein-Protein Interaction Inhibitors: Chemical Synthesis, Binding Properties, and Cellular Activity” (J Med Chem, 2019).
